The subject of assay [1] is T1, Adenosine receptor A3 (Homo sapiens), P0DMS8 [Y265F].
T1 sequence (whole entry): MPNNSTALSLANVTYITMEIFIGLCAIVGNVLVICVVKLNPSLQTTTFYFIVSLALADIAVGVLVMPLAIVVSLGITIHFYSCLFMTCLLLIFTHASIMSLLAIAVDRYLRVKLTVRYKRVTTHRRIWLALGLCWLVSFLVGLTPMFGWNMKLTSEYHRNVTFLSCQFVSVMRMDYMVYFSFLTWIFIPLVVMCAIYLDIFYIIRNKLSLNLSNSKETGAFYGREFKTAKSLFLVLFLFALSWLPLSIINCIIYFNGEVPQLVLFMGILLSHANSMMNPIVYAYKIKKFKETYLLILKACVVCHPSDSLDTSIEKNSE
Nature of the assay: Displacement of [3H]PSB11 from human A3 adenosine receptor Y265F (7.36) mutant transiently expressed in CHOK1 cell membranes assessed as residual binding level at 10 times IC50 incubated for 2 hrs followed by 4 times membrane washout and subsequent [3H]PSB11 addition by scintillation spectrometric method. The gist of the method:
(§1)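 Membranes then either unwashed or washed four times before [3H]PSB-11 exposure. Binding normalized to vehicle (100%); three experiments in duplicate.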
(Displacement assays read how much labelled ligand stays bound in the presence of the test substance.)

For assay [2] the test system is unchanged. As to the kind of experiment: Displacement of [3H]PSB11 from human A3 adenosine receptor Y265F (7.36) mutant transiently expressed in CHOK1 cell membranes assessed as residual binding level at 10 times IC50 measured after 2 hrs by scintillation spectrometric method. The method in brief: as §1
Assay [3] concerns the target T2, Adenosine receptor A3 (Homo sapiens) (UniProt P0DMS8).
T2 sequence (whole entry): T1 sequence (whole entry) with F265Y
Nature of the assay: Displacement of [3H]PSB11 from human A3 adenosine receptor expressed in CHO cell membranes by scintillation spectrometric method. To be noted: TDE = time-dependent effect. The gist of the method:
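CHO membranes stably expressing hA3AR (15 µg) in 50 mM Tris-HCl, 5 mM MgCl2, 0.01% CHAPS, 1 mM EDTA, pH 7.4, with ~10 nM [3H]PSB-11 and six competitor concentrations, 120 min at 25 °C. Nonspecific binding defined with 100 µM NECA. Filtration, then scintillation counting; one-site fit, Cheng-Prusoff Ki; three experiments in duplicate.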

Assay [4] has as its target T2, Adenosine receptor A3 (Homo sapiens). As to the kind of experiment: Irreversible displacement of [3H]PSB11 from human A3 adenosine receptor expressed in CHO cell membranes assessed as residual binding level at 10 times Ki incubated for 2 hrs followed by 4 times membrane washout ans subsequent [3H]PSB11 addition by scintillation spectrometric method relative to control. The method in brief: (§2)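 Membranes then either unwashed or washed four times by centrifugation before [3H]PSB-11 addition. Specific binding normalized to vehicle (100%); three experiments in duplicate; unpaired t test.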

The target is the same in assay [5]. As to the kind of experiment: Displacement of [3H]PSB11 from human A3 adenosine receptor expressed in CHO cell membranes measured after 2 hrs by scintillation spectrometric method.
Assay [6] has the same target. As to the kind of experiment: Irreversible displacement of [3H]PSB11 from human A3 adenosine receptor expressed in CHO cell membranes assessed as residual binding level at 10 times Ki measured after 2 hrs by scintillation spectrometric method relative to control. The method in brief: as §2
In assay [7] the target is T3, Adenosine receptor A3 (Homo sapiens, UniProt P0DMS8).
T3 sequence (P0DMS8 whole entry): T1 sequence (whole entry) with F265Y
Nature of the assay: Irreversible displacement of [3H]PSB11 from human A3 adenosine receptor expressed in CHO cell membranes measured up to 240 mins by scintillation spectrometric method. To be noted: in the assay text read “Displacement” for “Irreversible displacement”. The method in brief: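 Bound radioligand sampled at time points up to 240 min, then filtered and counted. Competitor kon (k3) and koff (k4) obtained by Motulsky–Mahan fitting, using [3H]PSB-11 k1 and k2 from earlier work.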

Assay [8] addresses T2, Adenosine receptor A3 (Homo sapiens). As to the kind of experiment: Reversible displacement of [3H]PSB11 from human A3 adenosine receptor expressed in CHO cell membranes assessed as residual binding level at 10 times Ki incubated for 2 hrs followed by 4 times membrane washout and subsequent [3H]PSB11 addition by scintillation spectrometric method relative to control. The method in brief:
(§3)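 Samples then either taken unwashed or put through four centrifugation wash cycles before exposure to [3H]PSB-11. Remaining specific binding was normalized to vehicle (100%). Three experiments in duplicate; unpaired t test.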

Assay [9] shares this target. As to the kind of experiment: Displacement of [3H]PSB11 from human A3 adenosine receptor transiently expressed in CHOK1 cell membranes measured after 2 hrs by scintillation spectrometric method. The method in brief: (§4)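 CHO-K1 cells transfected by PEI (3:1, 20 µg DNA/dish) with WT or Y265F7.36 hA3AR, then given 5 mM sodium butyrate for 24 h before membrane preparation.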

The target in assay [10] is T3, Adenosine receptor A3. Nature of the assay: Competitive surmountable antagonist activity at human A3 adenosine receptor expressed in CHO cell membranes assessed as inhibition of 2-Cl-IB-MECA-induced [35S]-GTPgammaS binding preincubated for 60 mins followed by 2-Cl-IB-MECA and [35S]-GTPgammaS addition and measured after 30 mins. Type of assay: functional. To be noted: read-out: pA2 (converted).

Assay [11] deals with T4, Adenosine receptor A2b (Homo sapiens) (UniProt P29275).
T4 sequence (whole entry): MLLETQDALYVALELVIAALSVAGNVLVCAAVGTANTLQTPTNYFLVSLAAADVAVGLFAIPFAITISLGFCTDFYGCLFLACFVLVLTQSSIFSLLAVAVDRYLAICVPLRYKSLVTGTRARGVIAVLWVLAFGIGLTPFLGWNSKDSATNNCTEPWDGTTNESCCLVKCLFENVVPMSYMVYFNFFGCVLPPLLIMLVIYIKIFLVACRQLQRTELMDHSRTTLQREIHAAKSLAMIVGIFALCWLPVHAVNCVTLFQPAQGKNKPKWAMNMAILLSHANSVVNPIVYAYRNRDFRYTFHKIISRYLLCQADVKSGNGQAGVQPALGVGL
As to the kind of experiment: Displacement of [3H]PSB-603 from human A2B adenosine receptor expressed in CHO cell membranes at 1 uM measured after 2 hrs by scintillation spectrometric method relative to control.

In assay [12] the target is T2, Adenosine receptor A3 (Homo sapiens). As to the kind of experiment: Reversible displacement of [3H]PSB11 from human A3 adenosine receptor expressed in CHO cell membranes assessed as residual binding level at 10 times Ki measured after 2 hrs by scintillation spectrometric method relative to control. The method in brief: as §3
Assay [13] concerns the target T3, Adenosine receptor A3. As to the kind of experiment: Competitive surmountable antagonist activity at human A3 adenosine receptor expressed in CHO cell membranes assessed as inhibition of 2-Cl-IB-MECA-induced [35S]-GTPgammaS binding measured after 30 mins. Type of assay: functional. The conditions noted are these: read-out: pA2 (converted). (GTPγS resists hydrolysis and so accumulates on activated G proteins.)

Assay [14] has as its system T1, Adenosine receptor A3 (Homo sapiens), P0DMS8 [Y265F]. As to the kind of experiment: Displacement of [3H]PSB11 from human A3 adenosine receptor Y265F (7.36) mutant transiently expressed in CHOK1 cell membranes measured after 2 hrs by scintillation spectrometric method. The method in brief: as §4
Assay [15] concerns the target T2, Adenosine receptor A3 (Homo sapiens). As to the kind of experiment: Displacement of [3H]PSB11 from human A3 adenosine receptor expressed in CHO cell membranes at 10 uM measured after 2 hrs by scintillation spectrometric method relative to control.

Structures are written as SMILES. Residue numbers refer to the chain shown, from its start.

Usually inhibition stands for the percentage by which the read-out fell short of the control. On to `CCCn1c(=O)c2c(nc3cc(OC)ccn32)n(CCCNC(=O)c2ccc(S(=O)(=O)F)cc2)c1=O`, for which the Activity in assay [1] stood at 91%; in [2] it was 7.2%; in [4] it was 8.7%; in [6], 11.3%. The inhibition entry in [3] was “Tde”; in assay [5], “Dose-dependent effect”.

With `CCCn1c(=O)c2c(nc3cc(OC)ccn32)n(CCCNC(=O)c2ccc(S(C)(=O)=O)cc2)c1=O`, on Adenosine receptor A3 [7], the Ki is 525 nM. For the same compound, the Activity in assay [8] turned out to be 97.6%; in assay [12] it was 19.8%. Also, the pIC50(app) in [9] stood at 5.9; in [14], 6.1. The figures for the Kb at Adenosine receptor A3 [10] and on Adenosine receptor A3 [13] were 1260 nM and 631 nM, respectively. Further, the inhibition was 0% in assay [11] and “Dose-dependent effect” in assay [5].

With `CCCn1c(=O)c2c(nc3cc(OC)ccn32)n(CCNC(=O)c2ccc(S(=O)(=O)F)cc2)c1=O`, the inhibition was 27% in [15] and “Dose-dependent effect” in assay [5].

For `CCCn1c(=O)c2c(nc3cc(OC)ccn32)n(CCCCNC(=O)c2cccc(S(=O)(=O)F)c2)c1=O`, the inhibition result in assay [5] was “Dose-dependent effect”.

Take `CCCn1c(=O)c2c(nc3cc(OC)ccn32)n(CCCOC(=O)c2cccc(S(=O)(=O)F)c2)c1=O`: the inhibition result in assay [5] is “Dose-dependent effect”.

For `CCCn1c(=O)c2c(nc3cc(OC)ccn32)n(CCCNC(=O)c2cccc(S(=O)(=O)F)c2)c1=O`, the inhibition entry in assay [5] was “Dose-dependent effect”.

For `CCCn1c(=O)c2c(nc3cc(OC)ccn32)n(CCCCOC(=O)c2ccc(S(=O)(=O)F)cc2)c1=O`, the inhibition result in [5] is “Dose-dependent effect”.

With `CCCn1c(=O)c2c(nc3cc(OC)ccn32)n(CCCOC(=O)c2ccc(S(=O)(=O)F)cc2)c1=O`, the inhibition result in assay [5] was “Dose-dependent effect”.

Take `CCCn1c(=O)c2c(nc3cc(OC)ccn32)n(CCCCOC(=O)c2cccc(S(=O)(=O)F)c2)c1=O`: the inhibition result in [5] is “Dose-dependent effect”.

Consider `CCCn1c(=O)c2c(nc3cc(OC)ccn32)n(CCOC(=O)c2ccc(S(=O)(=O)F)cc2)c1=O`, for which the inhibition result in assay [5] is “Dose-dependent effect”.

`CCCn1c(=O)c2c(nc3cc(OC)ccn32)n(CCCCNC(=O)c2ccc(S(=O)(=O)F)cc2)c1=O`: the inhibition entry in assay [5] is “Dose-dependent effect”.

On to `CCCn1c(=O)c2c(nc3cc(OC)ccn32)n(CCNC(=O)c2cccc(S(=O)(=O)F)c2)c1=O`, for which the inhibition in assay [15] was 18%; in assay [5] it was “Dose-dependent effect”.

Consider `CCCn1c(=O)c2c(nc3cc(OC)ccn32)n(CCOC(=O)c2cccc(S(=O)(=O)F)c2)c1=O`, for which the inhibition entry in [5] was “Dose-dependent effect”.
